In assay [1] the target is Somatostatin receptor type 4 (Homo sapiens, UniProt P31391). The assay is described as follows: Displacement of [125I]iodotyrosyl from human SST4 receptor expressed in CHO cells. Format: cell-based. The essentials:
(§1)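 Membranes from CHO cells stably expressing cloned human sst1–5 were used at 2 µg protein/well (sst1), 0.2 (sst2) or 0.7 (sst3, sst4, sst5). After GF/B filtration, bound label was counted. Nonspecific binding used 1 µM SST28; Ki came from single-site fits with known Kd; tested once in duplicate.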

Assay [2] addresses T1, Melanin-concentrating hormone receptor 1 (Homo sapiens, UniProt Q99705). The assay is described as follows: Displacement of [I125I]MCH from human MCH1 receptor expressed in CHO cells by scintillation counting. Format: cell-based. Put shortly:
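SPA competition on membranes of CHO cells stably expressing human MCH1, premixed with WGA-PVT beads (0.25 mg/well). Test compound was added at increasing concentrations with [125I]-MCH in HEPES pH 7.4 buffer containing CaCl2, MgCl2 and 0.2% BSA, incubated 2 h at room temperature, then scintillation-counted. Phe-(D)Tyr-MCH served as reference ligand; IC50 came from sigmoidal dose-response fits.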

Assay [3] has as its target Somatostatin receptor type 1 (Homo sapiens, UniProt P30872). The assay is described as follows: Displacement of [125I]iodotyrosyl from human SST1 receptor expressed in CHO cells. The assay is classed as cell-based. The essentials: as §1
(In general: In a radioligand displacement assay an active substance lowers the binding of a labelled ligand.)

Assay [4] addresses Somatostatin receptor type 2 (Homo sapiens, UniProt P30874). Put plainly: Displacement of [125I]iodotyrosyl from human SST2 receptor expressed in CHO cells. The assay is classed as cell-based. Put shortly:
as §1

In assay [5] the target is Somatostatin receptor type 3 (Homo sapiens, UniProt P32745). Put plainly: Displacement of [125I]iodotyrosyl from human SST3 receptor expressed in CHO cells. The assay is classed as cell-based. Put shortly:
as §1

Assay [6] addresses Somatostatin receptor type 5 (Homo sapiens, UniProt P35346). Put plainly: Displacement of [125I]iodotyrosyl from human SST5 receptor expressed in CHO cells. Format: cell-based. Put shortly:
as §1

Assay [7] has as its target T1, Melanin-concentrating hormone receptor 1. Put plainly: Displacement of [I125I]MCH from human MCH1 receptor expressed in CHO cells (empty) by scintillation counting. Conditions: 3 uM.

Somatostatin receptor type 3, sequence (P32745 whole entry): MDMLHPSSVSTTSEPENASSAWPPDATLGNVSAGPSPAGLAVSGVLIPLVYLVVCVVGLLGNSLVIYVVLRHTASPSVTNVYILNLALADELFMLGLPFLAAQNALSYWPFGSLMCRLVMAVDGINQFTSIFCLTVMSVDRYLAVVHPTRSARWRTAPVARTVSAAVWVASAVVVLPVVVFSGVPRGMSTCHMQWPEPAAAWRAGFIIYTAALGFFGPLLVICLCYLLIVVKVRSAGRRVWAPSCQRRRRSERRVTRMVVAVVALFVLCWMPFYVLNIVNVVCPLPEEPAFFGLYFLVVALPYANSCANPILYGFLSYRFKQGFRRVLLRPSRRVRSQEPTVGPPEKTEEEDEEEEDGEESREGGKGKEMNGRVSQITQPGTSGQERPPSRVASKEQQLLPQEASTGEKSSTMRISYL
Somatostatin receptor type 1, sequence (P30872 whole entry): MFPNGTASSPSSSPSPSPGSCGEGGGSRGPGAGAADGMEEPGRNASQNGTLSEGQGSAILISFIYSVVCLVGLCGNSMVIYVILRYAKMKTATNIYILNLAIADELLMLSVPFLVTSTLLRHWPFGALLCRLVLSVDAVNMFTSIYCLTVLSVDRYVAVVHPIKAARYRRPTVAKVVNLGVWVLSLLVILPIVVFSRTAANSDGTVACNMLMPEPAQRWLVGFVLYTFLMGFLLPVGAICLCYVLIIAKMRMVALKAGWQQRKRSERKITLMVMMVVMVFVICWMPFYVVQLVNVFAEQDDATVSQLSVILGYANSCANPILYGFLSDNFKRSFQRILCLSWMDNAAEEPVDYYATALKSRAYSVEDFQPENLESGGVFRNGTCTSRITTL
T1 sequence (Q99705 whole entry): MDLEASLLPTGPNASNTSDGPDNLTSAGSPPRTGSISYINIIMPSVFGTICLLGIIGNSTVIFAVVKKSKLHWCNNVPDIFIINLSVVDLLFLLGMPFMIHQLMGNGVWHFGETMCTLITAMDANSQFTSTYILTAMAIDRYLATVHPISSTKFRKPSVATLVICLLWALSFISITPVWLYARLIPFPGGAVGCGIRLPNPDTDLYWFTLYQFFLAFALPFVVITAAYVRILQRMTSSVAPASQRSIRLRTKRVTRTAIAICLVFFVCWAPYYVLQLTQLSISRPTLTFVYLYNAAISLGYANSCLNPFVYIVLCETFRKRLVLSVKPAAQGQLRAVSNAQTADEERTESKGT
Somatostatin receptor type 4, sequence (P31391 whole entry): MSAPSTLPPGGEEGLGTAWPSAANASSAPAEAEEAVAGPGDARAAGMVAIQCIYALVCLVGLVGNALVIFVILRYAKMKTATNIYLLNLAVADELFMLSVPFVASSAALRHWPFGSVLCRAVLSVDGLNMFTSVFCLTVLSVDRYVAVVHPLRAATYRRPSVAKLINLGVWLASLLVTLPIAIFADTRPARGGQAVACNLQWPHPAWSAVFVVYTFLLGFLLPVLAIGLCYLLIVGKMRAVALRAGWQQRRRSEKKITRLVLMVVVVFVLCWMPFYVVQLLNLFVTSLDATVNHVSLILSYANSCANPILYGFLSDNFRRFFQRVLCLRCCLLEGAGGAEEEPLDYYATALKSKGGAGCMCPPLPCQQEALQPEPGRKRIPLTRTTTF
Somatostatin receptor type 5, sequence (P35346 whole entry): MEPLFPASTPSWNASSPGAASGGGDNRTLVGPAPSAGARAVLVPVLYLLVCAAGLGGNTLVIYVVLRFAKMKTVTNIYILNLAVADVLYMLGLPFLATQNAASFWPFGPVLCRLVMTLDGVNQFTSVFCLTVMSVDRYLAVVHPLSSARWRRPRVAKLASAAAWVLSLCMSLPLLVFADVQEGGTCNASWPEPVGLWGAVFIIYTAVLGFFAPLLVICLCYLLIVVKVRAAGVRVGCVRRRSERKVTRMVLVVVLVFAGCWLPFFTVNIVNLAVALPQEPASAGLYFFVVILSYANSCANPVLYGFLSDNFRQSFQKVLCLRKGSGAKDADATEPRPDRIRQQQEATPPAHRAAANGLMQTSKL
Somatostatin receptor type 2, sequence (P30874 whole entry): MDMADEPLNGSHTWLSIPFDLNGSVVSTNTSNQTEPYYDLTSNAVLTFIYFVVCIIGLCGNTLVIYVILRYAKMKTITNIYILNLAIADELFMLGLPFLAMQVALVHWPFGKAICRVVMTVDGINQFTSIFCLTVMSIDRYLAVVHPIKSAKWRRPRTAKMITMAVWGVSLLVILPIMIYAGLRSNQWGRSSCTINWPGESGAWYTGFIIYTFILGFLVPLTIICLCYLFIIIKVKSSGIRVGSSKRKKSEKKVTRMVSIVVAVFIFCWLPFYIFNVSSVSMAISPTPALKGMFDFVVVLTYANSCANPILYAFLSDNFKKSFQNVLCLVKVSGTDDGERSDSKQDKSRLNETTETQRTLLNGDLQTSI

Take `CS[C@@H]1O[C@H](COCc2ccccc2)[C@@H](O)[C@@H](OCc2ccc3ccccc3c2)[C@H]1NC(=O)CCN=C(N)N`: the IC50 (as a rule, the concentration that inhibits the measured activity by half) in assay [1] is 180 nM. This lies in the sub-micromolar range.

`COC[C@H]1O[C@H](OCc2ccc3ccccc3c2)[C@H](NC(=O)CCCN=C(N)N)[C@@H](OCc2ccc(Cl)cc2)[C@@H]1O` came in with an IC50 in assay [2] of 920 nM.

As for `COC[C@H]1O[C@@H](OCCc2ccccc2)[C@H](NC(=O)CCCN)[C@@H](OCc2ccc3ccccc3c2)[C@@H]1O`, the IC50 in assay [3] is > 10000 nM; in assay [4] it was 3320 nM; in assay [5], 1320 nM; in assay [1], > 10000 nM; in assay [6] it was 180 nM.

In the case of `COC[C@H]1OC(OCc2ccc3ccccc3c2)[C@H](NC(=O)CCN=C(N)N)[C@@H](OCc2ccc3ccccc3c2)[C@@H]1O` (some centres undefined), the Ki (as a rule, the equilibrium dissociation constant of an inhibitor or competing ligand from its target) in assay [2] amounted to 6300 nM.

Consider `CS[C@@H]1O[C@H](COCc2ccc(Cl)cc2)[C@@H](O)[C@@H](OCc2ccc3ccccc3c2)[C@H]1NC(=O)CCN`, for which the IC50 in assay [3] turned out to be 9590 nM; in assay [4], 980 nM; in assay [5], 6330 nM; in assay [1], 430 nM; in assay [6] it was 6000 nM.

In the case of `COC[C@H]1O[C@H](OCc2ccc(Cl)cc2)[C@H](NC(=O)CCCN=C(N)N)[C@@H](OCc2ccc3ccccc3c2)[C@@H]1O`, the IC50 in assay [2] stood at 450 nM.

For `COC[C@H]1O[C@H](OCCc2ccccc2)[C@H](NC(=O)CCCN)[C@H](OCc2ccc3ccccc3c2)[C@@H]1O`, the IC50 is > 10000 nM in assay [3]; 6100 nM in assay [4]; 8400 nM in assay [5]; > 10000 nM in assay [1]; 200 nM in assay [6].

The compound `COC[C@H]1OC(OCCc2ccccc2)[C@H](NC(=O)CCCN=C(N)N)[C@@H](OCc2ccc(Cl)cc2)[C@@H]1O` (some centres undefined) displayed a Ki in assay [2] of 3500 nM.

For `COC[C@H]1OC(OCc2ccc(Cl)cc2)[C@H](NC(=O)CCCN=C(N)N)[C@@H](OCc2ccc(Cl)cc2)[C@@H]1O` (some centres undefined), affinity in assay [2] was put at a Ki of 1200 nM.

On to `COC[C@H]1OC(OCc2ccc3ccccc3c2)[C@H](NC(=O)CCCN=C(N)N)[C@@H](OCc2ccc(Cl)cc2)[C@@H]1O` (some centres undefined), for which the Ki in assay [2] stood at 1800 nM.

In assay [2], `COC[C@H]1O[C@@H](OCc2ccc3ccccc3c2)[C@H](NC(=O)CCCN=C(N)N)[C@@H](OCc2ccc(Cl)cc2)[C@@H]1O` displayed an IC50 of 1750 nM. In other words, the single-digit micromolar range.

With `CS[C@@H]1O[C@H](COCc2ccccc2)[C@@H](O)[C@@H](OCc2ccc3ccccc3c2)[C@H]1NC(=O)CCN`, in assay [1], the IC50 was 660 nM. That is a sub-micromolar value.

`COC[C@H]1O[C@@H](OCc2ccc3ccccc3c2)[C@H](NC(=O)CCN)[C@@H](OCc2ccc3ccccc3c2)[C@@H]1O`: the IC50 in assay [3] stood at 2800 nM; in assay [4], 650 nM; in assay [5] it was 380 nM; in assay [1], 4000 nM; in assay [6] it was 20 nM.

In assay [2], `COC[C@H]1O[C@@H](OCc2ccc(Cl)cc2)[C@H](NC(=O)CCCN=C(N)N)[C@@H](OCc2ccc(Cl)cc2)[C@@H]1O` yielded an IC50 of 1660 nM. This lies in the single-digit micromolar range.

Consider `COC[C@H]1O[C@@H](OCc2ccc(Cl)cc2)[C@H](NC(=O)CCCN=C(N)N)[C@@H](OCc2ccc3ccccc3c2)[C@@H]1O`, for which the IC50 in assay [7] was > 3000 nM.

Take `CS[C@@H]1O[C@H](COCc2ccc(Cl)cc2)[C@@H](O)[C@@H](OCc2ccc3ccccc3c2)[C@H]1NC(=O)CCCN=C(N)N`: in assay [1], the IC50 was determined as 720 nM. In other words, the sub-micromolar range.

For the compound `COC[C@H]1O[C@@H](OCc2ccc3ccccc3c2)[C@H](NC(=O)CCCN)[C@@H](OCc2ccc(Cl)cc2)[C@@H]1O`, the IC50 in assay [3] was > 10000 nM; in assay [4], > 10000 nM; in assay [1], > 10000 nM; in assay [6], 50 nM.

In assay [2], `COC[C@H]1OC(OCc2ccc(Cl)cc2)[C@H](NC(=O)CCCN=C(N)N)[C@@H](OCc2ccc3ccccc3c2)[C@@H]1O` (some centres undefined) returned a Ki of 2600 nM.

As to `COC[C@H]1OC(OCc2ccc3ccccc3c2)[C@H](NC(=O)CCCN=C(N)N)[C@@H](OCc2ccc3ccccc3c2)[C@@H]1O` (some centres undefined), the Ki in assay [2] stood at 5100 nM.

`CS[C@@H]1O[C@H](COCc2ccc3ccccc3c2)[C@@H](O)[C@@H](OCc2ccc3ccccc3c2)[C@H]1NC(=O)CCN` had an IC50 in assay [1] of 440 nM.

In turn, `COC[C@H]1O[C@H](OCc2ccc(Cl)cc2)[C@H](NC(=O)CCCN=C(N)N)[C@@H](OCc2ccc(Cl)cc2)[C@@H]1O` returned an IC50 in assay [2] of 120 nM.

Compound `COC[C@H]1O[C@H](OCc2ccc3ccccc3c2)[C@H](NC(=O)CCCN=C(N)N)[C@@H](OCc2ccc3ccccc3c2)[C@@H]1O` had an IC50 in assay [2] of 1160 nM.

With `COC[C@H]1O[C@H](OCc2ccc3ccccc3c2)[C@H](NC(=O)CCCN)[C@H](OCc2ccc(Cl)cc2)[C@@H]1O`, the IC50 in assay [3] was > 10000 nM; in assay [4], > 10000 nM; in assay [5], 500 nM; in assay [1], > 10000 nM; in assay [6], 70 nM.

In assay [6], `COC[C@H]1OC(OCCc2ccccc2)[C@H](NC(=O)CCN)C(OCc2ccc3ccccc3c2)[C@@H]1O` (some centres undefined) came in with an IC50 of 160 nM.

On to `COC[C@H]1O[C@H](OCCc2ccccc2)[C@H](NC(=O)CCCN=C(N)N)[C@@H](OCc2ccc(Cl)cc2)[C@@H]1O`, for which the IC50 in assay [2] came out at 540 nM.

Regarding `COC[C@H]1OC(OCc2ccc3ccccc3c2)[C@H](NC(=O)CN=C(N)N)[C@@H](OCc2ccc(Cl)cc2)[C@@H]1O` (some centres undefined), in assay [2], the Ki came to 6600 nM.

Source of the values: ChEMBL document CHEMBL1250479, “Biological diversity from a structurally diverse library: systematically scanning conformational space using a pyranose scaffold” (J Med Chem, 2010).
